Measurements reported in ChEMBL document CHEMBL1129565, “Selective inhibitors of monoamine oxidase. 3. Structure-activity relationship of tricyclics bearing imidazoline, oxadiazole, or tetrazole groups” (J Med Chem, 1996).

Assays:
[1] = target: T1, Amine oxidase [flavin-containing] A (Rattus norvegicus, UniProt P21396); assay: Inhibitory activity against Monoamine oxidase A at 1 uM
T1 sequence (P21396 whole entry): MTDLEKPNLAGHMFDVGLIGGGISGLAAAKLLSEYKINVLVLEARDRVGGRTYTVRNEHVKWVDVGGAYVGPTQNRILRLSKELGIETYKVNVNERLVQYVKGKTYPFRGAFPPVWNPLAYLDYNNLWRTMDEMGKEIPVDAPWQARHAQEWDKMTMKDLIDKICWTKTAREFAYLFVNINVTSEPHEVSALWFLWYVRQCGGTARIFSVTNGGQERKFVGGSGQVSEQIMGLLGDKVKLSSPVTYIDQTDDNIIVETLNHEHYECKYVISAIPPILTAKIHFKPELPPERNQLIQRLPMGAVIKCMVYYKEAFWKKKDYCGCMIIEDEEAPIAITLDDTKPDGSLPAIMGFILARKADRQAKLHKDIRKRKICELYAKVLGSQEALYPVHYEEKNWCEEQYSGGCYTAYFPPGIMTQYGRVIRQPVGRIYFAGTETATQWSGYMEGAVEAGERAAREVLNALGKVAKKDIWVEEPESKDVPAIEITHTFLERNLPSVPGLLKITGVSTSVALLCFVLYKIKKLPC
Procedure, shortened: (§1)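 Rat brain mitochondrial MAO extract preincubated with inhibitor 15 min at 37 °C in 50 mM potassium phosphate pH 7.4. [3H]serotonin added at 0.2 μM final, then 20 min incubation. Pargyline 2 mM blanks. Stopped with HCl, products extracted into ethyl acetate/toluene and counted radiometrically. Triplicates; IC50 from mean % inhibition vs log concentration.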

[2] = target: T1, Amine oxidase [flavin-containing] A; assay: Inhibitory concentration against rat brain mitochondrial monoamine oxidase A; procedure, shortened: as §1
[3] = target: T1, Amine oxidase [flavin-containing] A; assay: Inhibition of the enzyme Monoamine oxidase A which was not completely reverserved after 24 hr of dialysis
Procedure, shortened: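 Reversibility: MAO extract preincubated with or without inhibitor 15 min at 37 °C, in duplicate, then dialysed 24 h at 4 °C with shaking against 0.1 M potassium phosphate pH 7.4, 5% sucrose, 1 mM dithiothreitol, buffer changed ca. 3 and 19 h. Undialysed portions held at 4 °C; both assayed together for MAO activity.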

[4] = target: T2, Amine oxidase [flavin-containing] B (Rattus norvegicus, UniProt P19643); assay: Inhibitory activity against rat brain mitochondrial Monoamine oxidase B at 0.003 uM
T2 sequence (P19643 whole entry): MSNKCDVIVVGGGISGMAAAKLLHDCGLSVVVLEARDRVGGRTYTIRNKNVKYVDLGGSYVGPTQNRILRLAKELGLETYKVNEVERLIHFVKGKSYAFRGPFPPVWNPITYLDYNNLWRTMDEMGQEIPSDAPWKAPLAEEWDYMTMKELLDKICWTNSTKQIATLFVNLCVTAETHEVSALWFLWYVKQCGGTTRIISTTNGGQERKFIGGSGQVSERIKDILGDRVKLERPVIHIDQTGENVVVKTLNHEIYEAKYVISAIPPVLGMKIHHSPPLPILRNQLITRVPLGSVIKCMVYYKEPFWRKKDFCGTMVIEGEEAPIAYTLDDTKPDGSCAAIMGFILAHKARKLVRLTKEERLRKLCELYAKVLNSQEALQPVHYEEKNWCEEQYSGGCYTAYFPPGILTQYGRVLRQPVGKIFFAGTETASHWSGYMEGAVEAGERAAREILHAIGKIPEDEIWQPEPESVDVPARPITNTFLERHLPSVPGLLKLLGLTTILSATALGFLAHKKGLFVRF
Procedure, shortened: as §1, with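 “[14C]phenethylamine” for “[3H]serotonin”, “10” for “0.2”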

[5] = target: T2, Amine oxidase [flavin-containing] B; assay: Inhibitory activity against rat brain mitochondrial Monoamine oxidase B; NS=not significant at 0.001 uM
Procedure, shortened: as §1, with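 “[14C]phenethylamine” for “[3H]serotonin”, “10” for “0.2”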

[6] = target: T1, Amine oxidase [flavin-containing] A; assay: Inhibitory concentration against Monoamine oxidase A
Procedure, shortened: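 Rat brain mitochondrial MAO extract was preincubated ± inhibitor 15 min at 37 °C in 50 mM potassium phosphate (pH 7.4), then given [3H]serotonin at 0.2 μM final for 20 min. Blanks contained 2 mM pargyline. Products went into ethyl acetate/toluene for scintillation counting. Triplicates per concentration; IC50 extrapolated from mean % inhibition vs log concentration plots.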

[7] = target: T2, Amine oxidase [flavin-containing] B; assay: Inhibitory activity against Monoamine oxidase B at 1 uM
Procedure, shortened: as §1, with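 “[14C]phenethylamine” for “[3H]serotonin”, “10” for “0.2”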

[8] = target: T2, Amine oxidase [flavin-containing] B; assay: Inhibitory activity against rat brain mitochondrial Monoamine oxidase B at 0.03 uM
Procedure, shortened: as §1, with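 “[14C]phenethylamine” for “[3H]serotonin”, “10” for “0.2”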

[9] = target: T2, Amine oxidase [flavin-containing] B; assay: Inhibitory activity against rat brain mitochondrial Monoamine oxidase B at 3 uM
Procedure, shortened: as §1, with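 “[14C]phenethylamine” for “[3H]serotonin”, “10” for “0.2”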

[10] = target: T1, Amine oxidase [flavin-containing] A; assay: Inhibitory concentration against rat brain mitochondrial Monoamine oxidase A at 3 uM; procedure, shortened: as §1
[11] = target: T2, Amine oxidase [flavin-containing] B; assay: Inhibitory activity against rat brain mitochondrial Monoamine oxidase B at 0.5 uM
Procedure, shortened: as §1, with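 “[14C]phenethylamine” for “[3H]serotonin”, “10” for “0.2”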

[12] = target: T1, Amine oxidase [flavin-containing] A; assay: Inhibition of the enzyme Monoamine oxidase A which was not completely reverserved after 24 hr of dialysis after 25 mg/kg po administration *; assay type: organism-based; design: dose 25 mg/kg, route oral; details: in vivo
[13] = target: T2, Amine oxidase [flavin-containing] B; assay: Inhibitory activity against rat brain mitochondrial Monoamine oxidase B; NS=not significant ta 1 uM
Procedure, shortened: as §1, with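 “[14C]phenethylamine” for “[3H]serotonin”, “10” for “0.2”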

[14] = target: T2, Amine oxidase [flavin-containing] B; assay: Inhibitory activity against rat brain mitochondrial Monoamine oxidase B at 50 uM
Procedure, shortened: as §1, with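 “[14C]phenethylamine” for “[3H]serotonin”, “10” for “0.2”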

[15] = target: T2, Amine oxidase [flavin-containing] B; assay: Inhibitory activity against rat brain mitochondrial Monoamine oxidase B at 0.2 uM
Procedure, shortened: as §1, with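 “[14C]phenethylamine” for “[3H]serotonin”, “10” for “0.2”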

[16] = target: T2, Amine oxidase [flavin-containing] B; assay: Inhibitory activity against rat brain mitochondrial Monoamine oxidase B 0.1(uM)
Procedure, shortened: as §1, with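 “[14C]phenethylamine” for “[3H]serotonin”, “10” for “0.2”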

[17] = target: T1, Amine oxidase [flavin-containing] A; assay: Inhibition of the enzyme MAO A which was not completely reverserved after 24 hr of dialysis after po administration to rat (brain); assay type: organism-based; details: in vivo
[18] = target: T1, Amine oxidase [flavin-containing] A; assay: Inhibitory concentration against rat brain mitochondrial Monoamine oxidase A at <5 uM; procedure, shortened: as §1
[19] = target: T2, Amine oxidase [flavin-containing] B; assay: Inhibitory activity against rat brain mitochondrial Monoamine oxidase B
Procedure, shortened: as §1, with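 “[14C]phenethylamine” for “[3H]serotonin”, “10” for “0.2”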

[20] = target: T1, Amine oxidase [flavin-containing] A; assay: Inhibitory activity against rat brain mitochondrial Monoamine oxidase A (Expt 2)
[21] = target: T1, Amine oxidase [flavin-containing] A; assay: Inhibitory concentration against rat brain mitochondrial Monoamine oxidase A (Expt 1); procedure, shortened: as §1
[22] = target: T2, Amine oxidase [flavin-containing] B; assay: Inhibitory activity against rat brain mitochondrial Monoamine oxidase B;NS=not significant at 0.1 uM
Procedure, shortened: as §1, with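 “[14C]phenethylamine” for “[3H]serotonin”, “10” for “0.2”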

[23] = target: T1, Amine oxidase [flavin-containing] A; assay: Inhibition of the enzyme Monoamine oxidase A which was not completely reverserved after 24 hr of dialysis after 20 mg/kg po administration; assay type: organism-based; design: dose 20 mg/kg, route oral; details: in vivo
[24] = target: T2, Amine oxidase [flavin-containing] B; assay: Inhibitory activity against Monoamine oxidase B; NS=not significant at 0.001 uM
Procedure, shortened: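 Rat brain mitochondrial MAO extract preincubated with or without inhibitor 15 min at 37 °C in 50 mM potassium phosphate, pH 7.4. [14C]phenethylamine was then added to 10 μM final and incubated 20 min. Blanks contained 2 mM pargyline. Products were extracted into ethyl acetate/toluene and counted by scintillation. Triplicates at each inhibitor concentration; mean percent inhibition.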

[25] = target: T2, Amine oxidase [flavin-containing] B; assay: Inhibitory activity against rat brain mitochondrial Monoamine oxidase B;NS=not significant at 1 uM
Procedure, shortened: as §1, with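 “[14C]phenethylamine” for “[3H]serotonin”, “10” for “0.2”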

[26] = target: T2, Amine oxidase [flavin-containing] B; assay: Inhibitory activity against rat brain mitochondrial Monoamine oxidase B at 0.0 uM
Procedure, shortened: as §1, with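 “[14C]phenethylamine” for “[3H]serotonin”, “10” for “0.2”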

[27] = target: T2, Amine oxidase [flavin-containing] B; assay: Inhibitory activity against rat brain mitochondrial Monoamine oxidase B; NS=not significant at 1 uM
Procedure, shortened: as §1, with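 “[14C]phenethylamine” for “[3H]serotonin”, “10” for “0.2”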

[28] = target: T1, Amine oxidase [flavin-containing] A; assay: Inhibitory concentration against rat brain mitochondrial Monoamine oxidase A at 0.5 uM; procedure, shortened: as §1
[29] = target: T2, Amine oxidase [flavin-containing] B; assay: Inhibitory activity against rat brain mitochondrial Monoamine oxidase B at 0.1 uM
Procedure, shortened: as §1, with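 “[14C]phenethylamine” for “[3H]serotonin”, “10” for “0.2”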

Work on c1ccc2c(c1)cc(C1=NCCN1)c1ccccc12 yielded an inhibition at 1 µM [1] of 30%.

Molecule CCCOc1ccc2c(c1)C(=O)c1ccc(-c3nnn(C)n3)cc1S2(=O)=O has an IC50 [2] of 2 nM, a Reversible [3] of 0% and an inhibition at 0.003 µM [4] of -13%.

With Cc1ccc2c(c1)C(=O)c1ccc(-c3nnc(C)o3)cc1S2(=O)=O the IC50 [2] was 2 nM, the Reversible [3] was 10% and the IC50 [5] was “Not Active”.

Molecule c1ccc2c(c1)Sc1ccc(C3=NCCN3)cc1S2 has an IC50 [6] of 300 nM and an inhibition at 1 µM [7] of 31%.

CN(C)c1ccc2c(c1)C(=O)c1ccc(C3=NCCN3)cc1S2(=O)=O gave an IC50 [2] of 20 nM, a Reversible [3] of 21% and an inhibition at 0.03 µM [8] of 8%.

c1ccc2c(c1)[nH]c1cc(C3=NCCN3)ccc12 showed an inhibition at 3 µM [9] of 38% and an inhibition at 3 µM [10] of 33%.

Molecule COc1nc(-c2ccc3c(c2)S(=O)(=O)c2ccccc2C3=O)no1 has an IC50 [2] of 80 nM and an inhibition at 0.5 µM [11] of 23%.

Cc1nnc(-c2ccc3c(c2)S(=O)(=O)c2ccccc2C3=O)o1 was tested, and the IC50 [2] was 2 nM, the Reversible [12] was 33% and the IC50 [13] was “Not Active”.

Molecule Cn1nnc(-c2ccc3c(c2)S(=O)(=O)c2ccccc2O3)n1 has an IC50 [2] of 2 nM and an inhibition at 50 µM [14] of 10%.

O=C1c2cc(N3CCSCC3)ccc2S(=O)(=O)c2cc(C3=NCCN3)ccc21 showed an IC50 [2] of 20 nM and an inhibition at 0.2 µM [15] of 10%.

O=S1(=O)c2cc(C3=NCCN3)ccc2Oc2ccc(C3=NCCN3)cc21 was tested, and the % inhibition [16] was 5%.

Molecule O=C1c2cc(Cl)ccc2S(=O)(=O)c2cc(C3=NCCN3)ccc21 has an IC50 [2] of 70 nM, a Reversible [17] of 60% and an inhibition at 0.2 µM [15] of 3%.

O=C1c2ccccc2S(=O)(=O)c2cc(-c3ncc[nH]3)ccc21 was tested, and the Inhibition [18] was 44% and the Inhibition [19] was 10%.

CCCOc1ccc2c(c1)C(=O)c1ccc(C3=NCCN3)cc1S2(=O)=O gave an IC50 [20] of 9 nM, an IC50 [21] of 40 nM and a Reversible [3] of 2%. The IC50 [22] was “Not Active”.

With Cc1nnc(-c2ccc3c(c2)OOc2ccccc2C3=O)o1 the IC50 [6] was 2 nM, the Reversible [23] was 12% and the Inhibition [24] was “Not Active”.

For O=C1c2cc(NCCO)ccc2S(=O)(=O)c2cc(C3=NCCN3)ccc21, the IC50 [2] was 40 nM and the IC50 [25] was “Not Active”.

CCCNc1ccc2c(c1)C(=O)c1ccc(C3=NCCN3)cc1S2(=O)=O was tested, and the IC50 [2] was 20 nM, the Reversible [3] was 0% and the Inhibition [26] was 4%.

For CC(C)(C)c1ccc2c(c1)C(=O)c1ccc(C3=NCCN3)cc1S2(=O)=O, the IC50 [2] was 800 nM, the Reversible [3] was 56% and the IC50 [27] was “Not Active”.

O=C1c2ccccc2S(=O)(=O)c2cc(-c3nnc(C(F)(F)F)o3)ccc21 gave an inhibition at 0.5 µM [28] of 7% and an inhibition at 0.1 µM [29] of 7%.
